According to ChEMBL document CHEMBL5058577, “EUbOPEN Chemogenomics Library 2 (Multiplex)” (2022):

Test system: Fibroblast
Experiment: Multiplex assay against human fibroblast
Type: toxicity, cell-based
In short: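 At seeding, live cells were stained with Hoechst33342, BioTracker Green Microtubule Cytoskeleton Dye, MitoTracker Red and Annexin V Alexa Fluor 680. After compound addition they were imaged on a CQ1 microscope at 37°C and 5% CO2, and CellPathfinder machine-learning gating sorted them into Hoechst high-intensity objects or normal cells, with normal cells further split into healthy, pyknosed or fragmented nuclei and pyknosed cells into mitotic or apoptotic. Tubulin, mitochondrial-mass and membrane-permeability phenotypes are given as per cents of cells with healthy nuclei.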

[1] = 12 h, 1 µM, compound concentration 1 uM, replicate 1
[2] = 12 h, 1 µM, compound concentration 1 uM, replicate 2
[3] = 12 h, 10 µM, compound concentration 10 uM, replicate 1
[4] = 12 h, 10 µM, compound concentration 10 uM, replicate 2
[5] = 24 h, 1 µM, compound concentration 1 uM, replicate 1
[6] = 24 h, 1 µM, compound concentration 1 uM, replicate 2
[7] = 24 h, 10 µM, compound concentration 10 uM, replicate 1
[8] = 24 h, 10 µM, compound concentration 10 uM, replicate 2
[9] = 48 h, 1 µM, compound concentration 1 uM, replicate 1
[10] = 48 h, 1 µM, compound concentration 1 uM, replicate 2
[11] = 48 h, 10 µM, compound concentration 10 uM, replicate 1
[12] = 48 h, 10 µM, compound concentration 10 uM, replicate 2

SMILES: CC(=O)Nc1cccc2c1c(Sc1ccc(Cl)cc1)c(C)n2CC(=O)O [AZD1981]
- Population Apoptotic (%) [1]: 27%
- Population Fragmented Nuclei (%) [1]: 18%
- Population Healthy Nuclei (%) [1]: 61%
- Population Hoechst High Intensity Objects (%) [1]: 1%
- Population Membrane Permeable-Phenotype (%) [1]: 2%
- Population Mitochondria Different-Phenotype (%) [1]: 9%
- Population Mitotic Cells (%) [1]: 72%
- Population Normal (%) [1]: 98%
- Population Pyknosed Nuclei (%) [1]: 19%
- Population Tubulin-Different-Phenotype (%) [1]: 33%
- Total Cell Count [1]: 173
- Population Apoptotic (%) [2]: 37%
- Population Fragmented Nuclei (%) [2]: 31%
- Population Healthy Nuclei (%) [2]: 47%
- Population Hoechst High Intensity Objects (%) [2]: 3%
- Population Membrane Permeable-Phenotype (%) [2]: 14%
- Population Mitochondria Different-Phenotype (%) [2]: 7%
- Population Mitotic Cells (%) [2]: 62%
- Population Normal (%) [2]: 96%
- Population Pyknosed Nuclei (%) [2]: 21%
- Population Tubulin-Different-Phenotype (%) [2]: 55%
- Total Cell Count [2]: 118
- Population Apoptotic (%) [3]: 40%
- Population Fragmented Nuclei (%) [3]: 16%
- Population Healthy Nuclei (%) [3]: 64%
- Population Hoechst High Intensity Objects (%) [3]: 3%
- Population Membrane Permeable-Phenotype (%) [3]: 2%
- Population Mitochondria Different-Phenotype (%) [3]: 3%
- Population Mitotic Cells (%) [3]: 60%
- Population Normal (%) [3]: 96%
- Population Pyknosed Nuclei (%) [3]: 19%
- Population Tubulin-Different-Phenotype (%) [3]: 24%
- Total Cell Count [3]: 133
- Population Apoptotic (%) [4]: 33%
- Population Fragmented Nuclei (%) [4]: 35%
- Population Healthy Nuclei (%) [4]: 42%
- Population Hoechst High Intensity Objects (%) [4]: 4%
- Population Membrane Permeable-Phenotype (%) [4]: 8%
- Population Mitochondria Different-Phenotype (%) [4]: 0%
- Population Mitotic Cells (%) [4]: 66%
- Population Normal (%) [4]: 95%
- Population Pyknosed Nuclei (%) [4]: 22%
- Population Tubulin-Different-Phenotype (%) [4]: 35%
- Total Cell Count [4]: 112
- Population Apoptotic (%) [5]: 53%
- Population Fragmented Nuclei (%) [5]: 19%
- Population Healthy Nuclei (%) [5]: 63%
- Population Hoechst High Intensity Objects (%) [5]: 6%
- Population Membrane Permeable-Phenotype (%) [5]: 2%
- Population Mitochondria Different-Phenotype (%) [5]: 2%
- Population Mitotic Cells (%) [5]: 46%
- Population Normal (%) [5]: 93%
- Population Pyknosed Nuclei (%) [5]: 16%
- Population Tubulin-Different-Phenotype (%) [5]: 28%
- Total Cell Count [5]: 168
- Population Apoptotic (%) [6]: 36%
- Population Fragmented Nuclei (%) [6]: 30%
- Population Healthy Nuclei (%) [6]: 53%
- Population Hoechst High Intensity Objects (%) [6]: 3%
- Population Membrane Permeable-Phenotype (%) [6]: 7%
- Population Mitochondria Different-Phenotype (%) [6]: 7%
- Population Mitotic Cells (%) [6]: 63%
- Population Normal (%) [6]: 96%
- Population Pyknosed Nuclei (%) [6]: 15%
- Population Tubulin-Different-Phenotype (%) [6]: 53%
- Total Cell Count [6]: 128
- Population Apoptotic (%) [7]: 41%
- Population Fragmented Nuclei (%) [7]: 13%
- Population Healthy Nuclei (%) [7]: 68%
- Population Hoechst High Intensity Objects (%) [7]: 4%
- Population Membrane Permeable-Phenotype (%) [7]: 2%
- Population Mitochondria Different-Phenotype (%) [7]: 5%
- Population Mitotic Cells (%) [7]: 58%
- Population Normal (%) [7]: 95%
- Population Pyknosed Nuclei (%) [7]: 18%
- Population Tubulin-Different-Phenotype (%) [7]: 17%
- Total Cell Count [7]: 135
- Population Apoptotic (%) [8]: 55%
- Population Fragmented Nuclei (%) [8]: 36%
- Population Healthy Nuclei (%) [8]: 43%
- Population Hoechst High Intensity Objects (%) [8]: 6%
- Population Membrane Permeable-Phenotype (%) [8]: 14%
- Population Mitochondria Different-Phenotype (%) [8]: 0%
- Population Mitotic Cells (%) [8]: 45%
- Population Normal (%) [8]: 93%
- Population Pyknosed Nuclei (%) [8]: 20%
- Population Tubulin-Different-Phenotype (%) [8]: 40%
- Total Cell Count [8]: 104
- Population Apoptotic (%) [9]: 54%
- Population Fragmented Nuclei (%) [9]: 23%
- Population Healthy Nuclei (%) [9]: 61%
- Population Hoechst High Intensity Objects (%) [9]: 6%
- Population Membrane Permeable-Phenotype (%) [9]: 1%
- Population Mitochondria Different-Phenotype (%) [9]: 6%
- Population Mitotic Cells (%) [9]: 45%
- Population Normal (%) [9]: 93%
- Population Pyknosed Nuclei (%) [9]: 15%
- Population Tubulin-Different-Phenotype (%) [9]: 33%
- Total Cell Count [9]: 171
- Population Apoptotic (%) [10]: 57%
- Population Fragmented Nuclei (%) [10]: 34%
- Population Healthy Nuclei (%) [10]: 54%
- Population Hoechst High Intensity Objects (%) [10]: 3%
- Population Membrane Permeable-Phenotype (%) [10]: 8%
- Population Mitochondria Different-Phenotype (%) [10]: 2%
- Population Mitotic Cells (%) [10]: 42%
- Population Normal (%) [10]: 96%
- Population Pyknosed Nuclei (%) [10]: 11%
- Population Tubulin-Different-Phenotype (%) [10]: 52%
- Total Cell Count [10]: 129
- Population Apoptotic (%) [11]: 64%
- Population Fragmented Nuclei (%) [11]: 21%
- Population Healthy Nuclei (%) [11]: 64%
- Population Hoechst High Intensity Objects (%) [11]: 4%
- Population Membrane Permeable-Phenotype (%) [11]: 0%
- Population Mitochondria Different-Phenotype (%) [11]: 2%
- Population Mitotic Cells (%) [11]: 35%
- Population Normal (%) [11]: 95%
- Population Pyknosed Nuclei (%) [11]: 13%
- Population Tubulin-Different-Phenotype (%) [11]: 25%
- Total Cell Count [11]: 134
- Population Apoptotic (%) [12]: 40%
- Population Fragmented Nuclei (%) [12]: 43%
- Population Healthy Nuclei (%) [12]: 42%
- Population Membrane Permeable-Phenotype (%) [12]: 11%
- Population Mitochondria Different-Phenotype (%) [12]: 0%
- Population Mitotic Cells (%) [12]: 60%
- Population Pyknosed Nuclei (%) [12]: 15%
- Population Tubulin-Different-Phenotype (%) [12]: 54%
- Total Cell Count [12]: 105
